# Only some compounds are listed: those with a hit (about 2.2% of all), similar ones and a draw of the others.
# LMPTP block – blocks human LMPTP phosphatase; P24666; recombinant LMPTP-A, OMFP fluorogenic substrate, fluorescence intensity; inhibition, % at 20 µM; hit rate 0.22% among 360,000; AID 651560;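 active = compounds that cut the enzyme signal by at least half of the control window in the single-dose screen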;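 also: plate controls were DMSO wells with enzyme plus substrate for no effect and substrate without enzyme for full effect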
#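 Assay system: LMPTP-A enzyme. Input: 0.625 nM LMPTP-A final. Probe or stimulus: 400 µM OMFP. Compound dosing: single 20 µM dose. Schedule: 50 min dark incubation at room temperature. Detection: fluorescence intensity of OMFP turnover product. Read-out: percent inhibition versus substrate-only and uninhibited controls. Benchmarks: no-enzyme low control, uninhibited high control.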
# STEP block – blocks human striatal-enriched tyrosine phosphatase; P54829; recombinant STEP, OMFP fluorogenic substrate, fluorescence; inhibition, % at 20 µM; hit rate 0.25% among 360,000;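 active = inhibition at 20 µM, scaled per plate between control wells, above about 37%, limit read from the data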;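 also: 0% = DMSO with enzyme and substrate and 100% = substrate only without enzyme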
# Target sequence (P54829 whole entry, looked up): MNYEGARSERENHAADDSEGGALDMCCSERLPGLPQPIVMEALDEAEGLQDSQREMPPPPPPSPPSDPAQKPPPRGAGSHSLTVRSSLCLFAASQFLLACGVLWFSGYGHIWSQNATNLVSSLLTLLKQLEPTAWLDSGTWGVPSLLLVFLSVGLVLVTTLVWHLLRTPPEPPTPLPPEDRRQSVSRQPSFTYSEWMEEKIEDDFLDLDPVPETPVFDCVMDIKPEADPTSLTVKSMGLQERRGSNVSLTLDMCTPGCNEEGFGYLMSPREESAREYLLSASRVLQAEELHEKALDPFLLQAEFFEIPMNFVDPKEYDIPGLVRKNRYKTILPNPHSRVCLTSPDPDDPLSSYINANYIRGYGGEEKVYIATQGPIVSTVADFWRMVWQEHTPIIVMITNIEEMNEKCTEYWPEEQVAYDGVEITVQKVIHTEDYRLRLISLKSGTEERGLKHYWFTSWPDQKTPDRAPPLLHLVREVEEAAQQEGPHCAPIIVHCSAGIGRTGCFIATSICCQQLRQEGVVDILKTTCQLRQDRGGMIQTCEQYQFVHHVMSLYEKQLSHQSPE
#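 Also added – OMFP at 25 µM · Test system – STEP tyrosine phosphatase · Technique – FITC-channel fluorescence of OMFP product · Schedule – 20 min at room temperature, dark · Evaluation – control-normalized % inhibition with plate pattern correction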
# GRK2 aptamer HTS – blocks RNA aptamer binding to human GRK2 | P25098 | bead flow cytometry, FAM-aptamer displacement from GRK2 | inhibition of aptamer binding, % at 10 µM | hit rate 0.59% among 330,000 | AID 488847;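 active = inhibition of aptamer binding above 40%, roughly 3 SD of noise, on plates passing a quality check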;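 also: median bead fluorescence of bound FAM aptamer so fluorescent compounds give negative values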
# DNMT1 inh – DNMT1 (human) enzyme inhibition | P26358 | DNMT1 molecular beacon, Hinp1I cleavage, fluorescence | inhibition (reported as % activation of signal), % at 10 µM | hit rate 0.83% among 360,000 | AID 588458; in the data active = inhibition above about 50%
# SUMO1 PPI mod – SUMO1-SIM interaction modulation; P63165; SUMO1 binding to a labelled peptide, TR-FRET, 1 h; AID 602429; hit rate 0.33% among 360,000; inhibition, % at 20 µM; in the data active = inhibition above about 37%
# Scp1 inh – blocks human Scp-1 phosphatase activity; hit rate 0.88% among 340,000; Recombinant Scp1, phosphopeptide, malachite green phosphate absorbance; inhibition, % at 20 µM; Q9GZU7;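 active = inhibition above about 50% at 20 µM, limit read from the data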;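 also: plate controls were DMSO wells with enzyme for no effect and wells lacking enzyme for full effect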
#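 Material – SCP-1 phosphatase catalytic domain, residues 76-261 · Buffer or medium – Acidic Tris acetate buffer with magnesium and detergent · Also added – Phospho 17-mer peptide substrate · Compound – single 20 µM dose, 1% DMSO · Times – 45 min room-temperature reaction, 5 min colour, 30 min stabiliser · Technique – Phosphate-binding colour reagent, absorbance read at 630 nm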
# * = called active by the depositor; . = not tested or not shown; ! = a repeat was not active.
SMILES,LMPTP block,STEP block,GRK2 aptamer HTS,DNMT1 inh,SUMO1 PPI mod,Scp1 inh
CN[C@H]1C[C@H]2c3[nH]c4ccc(-c5ccc(OC)cc5)cc4c3CCN2C(=O)[C@H]1[C@H](C)O,-2,4,.,-31,-25,.
O=C1Nc2ccccc2-n2nnnc2C1N1CCN(CCN2CCOCC2)CC1 (stereo unspecified),-2,.,.,.,2,.
CNc1cncc(-c2ccc(CN3CCOCC3)cc2)n1,-2,-2,.,3,-19,.
CCOC(=O)C1CCN(c2nc(N)c3c(N)nc(SCC(=O)O)cc3c2C#N)CC1,23,22,.,75*,60*,102*
Cc1ccc(C2=NNC(=O)C(c3c[nH]c4ccccc34)C2)cc1 (stereo unspecified),1,2,4,-4,55*,-11
CC(C)CNC(=O)c1cccc2c(-c3cccc(C(N)=O)c3)coc12,0,1,.,4,6,.
COc1cccc(COC(=O)CSCC(=O)Nc2ccc(C)cc2)c1OC,-2,-2,.,-2,0,.
COCCCNC(=O)CCC(=O)Nc1ccc2nc(N3CCOCC3)cc(C)c2c1,-1,0,0,2,4,-7
C[C@@H]1CN([C@H](C)CO)C(=O)CCCn2nncc2CO[C@H]1CN(C)Cc1cccc(O)c1,-2,-2,.,4,2,.
CC(=O)c1ccc(S(=O)(=O)N2CCN(c3ccnc4cc(Cl)ccc34)CC2)cc1,13,4,.,-7,-36,.
COc1ccc(/C=C/C(=O)Nc2cc(=O)n(C)c(=O)n2C)cc1,-2,2,.,6,-23,-3
CCSc1nc(O)cc(=O)[nH]1,-1,1,0,2,3,-8
CC(C)(C)NC(=O)C(c1ccc(C#N)cc1)n1c(=O)c(-c2ccco2)nc2ccccc21 (stereo unspecified),1,.,.,.,-6,.
O=C(N/N=C/c1cc(Br)cc(Cl)c1O)c1ccc2c(c1)OCO2,74*,99*,0,2,30,91*
COc1ccc(NC(=O)C(OC(=O)c2cnccn2)c2ccccc2)cc1Cl (stereo unspecified),1,-3,0,-9,3,-7
CCc1c(C)c2ccc(OC(C)C(=O)NC(Cc3c[nH]c4ccc(O)cc34)C(=O)O)c(C)c2oc1=O (stereo unspecified),1,1,1,3,13,23
Cn1c(=NC(=O)C2CCN(S(=O)(=O)c3cccs3)CC2)sc2ccccc21,1,0,5,1,43*!,-1
Nc1ccc2nc(CCCCCCc3nc4ccc(N)cc4[nH]3)[nH]c2c1,68*,3,0,-15,0,14
CCOC1=C2CN(S(=O)(=O)c3ccc(C)cc3)C(c3ccc(C)cc3)CC2N(S(=O)(=O)c2ccc(C)cc2)C(c2ccccc2)C1 (stereo unspecified),0,.,.,.,-2,.
O=C(Nc1ccccc1F)NC1CC1,-2,0,0,3,56*,-5
COc1ccc(CCNC(=O)c2cc3c(=O)n4cccc(C)c4nc3s2)cc1OC,1,0,0,1,40*,-6
Nc1c(N2CCCC2)cc(Cl)c2nonc12,8,4,0,78*,37,-6
Cc1cc(C)c(S(=O)(=O)/N=C2/C=C(Sc3ncn[nH]3)C(=O)c3ccccc32)cc1C,14,7,6,16,92*,4
CN=c1scc(-c2ccccc2F)n1/N=C/c1ccc(O)c(O)c1O,57*,8,.,-10,-14,22
O=C1CCC(=O)N1OCCCCOc1ccccc1,0,-5,42*,1,2,-3
COc1ccc(-c2cc(=O)oc3cc(OCC(=O)Nc4ccccn4)ccc23)cc1,6,0,0,-4,43*,-9
N#CC(C(=O)Nc1ccccc1)=C1Nc2ccccc2N1,1,-1,0,-1,10,-6
CCOC(=O)c1sc2nc(OCCN3CCOCC3)cc(C)c2c1N,57*,.,.,.,10,.
Cc1cc2nc3s/c(=C/c4ccc(-c5ccccc5C(=O)O)o4)c(=O)n3c2cc1C,7,24,4,45,16,98*
CCN(CC)CCNC(=O)c1ccc(NC(=O)c2ccc(-n3cncn3)c([N+](=O)[O-])c2)cc1,0,-1,.,-2,-31,.

# Screening results deposited in PubChem by several laboratories.
